From ChEMBL document CHEMBL3616442, “Unconventional Knoevenagel-type indoles: Synthesis and cell-based studies for the identification of pro-apoptotic agents” (Eur J Med Chem, 2015)

What was measured:
[1] = test system: A549; assay: Growth inhibition of human A549 cells after 48 hrs by sulforhodamine B assay; type: functional; details: A549, 48 h
In short: (§1)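 NCI 60-cell-line screen. Compounds tested at five 10-fold dilutions from 10^-4 to 10^-8 M. Cells exposed for the last 48 h of a 72 h incubation, growth estimated by sulforhodamine B protein assay. GI50 is the concentration giving 50% growth inhibition. Values beyond the tested range are expressed as greater or lesser than the extreme concentration.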

[2] = Growth inhibition of human NCI-ADR-RES cells after 48 hrs by sulforhodamine B assay; type: functional; in short: as §1
[3] = test system: SNB-75; assay: Growth inhibition of human SNB75 cells after 48 hrs by sulforhodamine B assay; type: functional; details: SNB-75, 48 h
[4] = test system: PC-3; assay: Growth inhibition of human PC3 cells after 48 hrs by sulforhodamine B assay; type: functional; details: PC-3, 48 h
[5] = test system: MDA-MB-435; assay: Growth inhibition of human MDA-MB-435 cells after 48 hrs by sulforhodamine B assay; type: functional; details: MDA-MB-435, 48 h; in short: as §1
[6] = Growth inhibition of human Hs 578T cells after 48 hrs by sulforhodamine B assay; type: functional; in short: as §1
[7] = test system: SW-620; assay: Growth inhibition of human SW620 cells after 48 hrs by sulforhodamine B assay; type: functional; details: SW-620, 48 h
[8] = test system: CAKI-1; assay: Growth inhibition of human CAKI-1 cells after 48 hrs by sulforhodamine B assay; type: functional; details: CAKI-1, 48 h; in short: as §1
[9] = test system: DU-145; assay: Growth inhibition of human DU145 cells after 48 hrs by sulforhodamine B assay; type: functional; details: DU-145, 48 h; in short: as §1
[10] = Growth inhibition of human SF295 cells after 48 hrs by sulforhodamine B assay; type: functional; details: SF-295, 48 h
[11] = test system: M14; assay: Growth inhibition of human M14 cells after 48 hrs by sulforhodamine B assay; type: functional; details: M14, 48 h; in short: as §1
[12] = test system: MDA-MB-231; assay: Growth inhibition of human MDA-MB-231 cells after 48 hrs by sulforhodamine B assay; type: functional; details: MDA-MB-231, 48 h; in short: as §1
[13] = test system: SK-OV-3; assay: Growth inhibition of human SKOV3 cells after 48 hrs by sulforhodamine B assay; type: functional; details: SK-OV-3, 48 h
[14] = test system: KM12; assay: Growth inhibition of human KM12 cells after 48 hrs by sulforhodamine B assay; type: functional; details: KM12, 48 h; in short: as §1
[15] = test system: SN12C; assay: Growth inhibition of human SN12C cells after 48 hrs by sulforhodamine B assay; type: functional
[16] = test system: IGROV-1; assay: Growth inhibition of human IGROV1 cells after 48 hrs by sulforhodamine B assay; type: functional; details: IGROV-1, 48 h; in short: as §1
[17] = test system: HOP-62; assay: Growth inhibition of human HOP62 cells after 48 hrs by sulforhodamine B assay; type: functional; details: HOP-62, 48 h; in short: as §1
[18] = test system: 786-0; assay: Growth inhibition of human 786-0 cells after 48 hrs by sulforhodamine B assay; type: functional; details: 786-0, 48 h; in short: as §1
[19] = Growth inhibition of human RPMI8226 cells after 48 hrs by sulforhodamine B assay; type: functional; details: RPMI-8226, 48 h
[20] = test system: A498; assay: Growth inhibition of human A498 cells after 48 hrs by sulforhodamine B assay; type: functional; details: A498, 48 h; in short: as §1
[21] = test system: SR; assay: Growth inhibition of human SR cells after 48 hrs by sulforhodamine B assay; type: functional
[22] = Growth inhibition of human HOP92 cells after 48 hrs by sulforhodamine B assay; type: functional; details: HOP-92, 48 h; in short: as §1
[23] = Growth inhibition of human MOLT4 cells after 48 hrs by sulforhodamine B assay; type: functional; details: MOLT-4, 48 h; in short: as §1
[24] = Growth inhibition of human RXF393 cells after 48 hrs by sulforhodamine B assay; type: functional; details: RXF 393, 48 h
[25] = test system: NCI-H23; assay: Growth inhibition of human NCI-H23 cells after 48 hrs by sulforhodamine B assay; type: functional; details: NCI-H23, 48 h; in short: as §1
[26] = test system: NCI-H322M; assay: Growth inhibition of human NCI-H322M cells after 48 hrs by sulforhodamine B assay; type: functional; in short: as §1
[27] = test system: SK-MEL-5; assay: Growth inhibition of human SK-MEL-5 cells after 48 hrs by sulforhodamine B assay; type: functional; details: SK-MEL-5, 48 h
[28] = test system: MCF7; assay: Growth inhibition of human MCF7 cells after 48 hrs by sulforhodamine B assay; type: functional; details: MCF7, 48 h; in short: as §1
[29] = test system: MDA-MB-468; assay: Growth inhibition of human MDA-MB-468 cells after 48 hrs by sulforhodamine B assay; type: functional; details: MDA-MB-468, 48 h; in short: as §1
[30] = test system: NCI-H460; assay: Growth inhibition of human NCI-H460 cells after 48 hrs by sulforhodamine B assay; type: functional; details: NCI-H460, 48 h; in short: as §1
[31] = test system: NCI-H226; assay: Growth inhibition of human NCI-H226 cells after 48 hrs by sulforhodamine B assay; type: functional; details: NCI-H226, 48 h; in short: as §1
[32] = test system: HCT-15; assay: Growth inhibition of human HCT15 cells after 48 hrs by sulforhodamine B assay; type: functional; details: HCT-15, 48 h; in short: as §1
[33] = test system: SK-MEL-28; assay: Growth inhibition of human SK-MEL-28 cells after 48 hrs by sulforhodamine B assay; type: functional; details: SK-MEL-28, 48 h
[34] = test system: MT4; assay: Antiproliferative activity against human MT4 cells after 96 hrs by MTT assay; type: functional, cell-based; details: MT4, 96 h
In short: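 Exponentially growing MT-4 cells (CD4+ human T-cells carrying integrated HTLV-1 genome), seeded at 1×10^5 cells/mL in RPMI-1640 with 10% FCS and antibiotics. Serial dilutions of compound (DMSO stock 100 mM, diluted in medium), 37 °C, 5% CO₂, 96 h. Viability read by MTT. 50% inhibition versus untreated controls by linear regression. Mean ± SD of three independent determinations.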

[35] = test system: K562; assay: Growth inhibition of human K562 cells after 48 hrs by sulforhodamine B assay; type: functional; details: K562, 48 h; in short: as §1
[36] = test system: SF-268; assay: Growth inhibition of human SF268 cells after 48 hrs by sulforhodamine B assay; type: functional; details: SF-268, 48 h
[37] = test system: HCT-116; assay: Growth inhibition of human HCT116 cells after 48 hrs by sulforhodamine B assay; type: functional; details: HCT-116, 48 h; in short: as §1
[38] = test system: T47D; assay: Growth inhibition of human T47D cells after 48 hrs by sulforhodamine B assay; type: functional
[39] = Growth inhibition of human SF539 cells after 48 hrs by sulforhodamine B assay; type: functional; details: SF-539, 48 h
[40] = Growth inhibition of human COLO205 cells after 48 hrs by sulforhodamine B assay; type: functional; details: COLO 205, 48 h; in short: as §1
[41] = test system: HL-60(TB); assay: Growth inhibition of human HL-60(TB) cells after 48 hrs by sulforhodamine B assay; type: functional; details: HL-60, 48 h
In short: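 NCI 60-cell-line screen, HL-60(TB) included. Compound given at five 10-fold dilutions from 10^-4 to 10^-8 M. Cells exposed for the last 48 h of a 72 h incubation. Growth or viability estimated by sulforhodamine B protein assay. GI50 is the concentration giving 50% growth inhibition. Values outside the tested range are reported as greater or less than the highest or lowest concentration.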

[42] = test system: UACC-62; assay: Growth inhibition of human UACC62 cells after 48 hrs by sulforhodamine B assay; type: functional; details: UACC-62, 48 h
[43] = test system: HT-29; assay: Growth inhibition of human HT-29 cells after 48 hrs by sulforhodamine B assay; type: functional; details: HT-29, 48 h; in short: as §1
[44] = test system: SNB-19; assay: Growth inhibition of human SNB19 cells after 48 hrs by sulforhodamine B assay; type: functional; details: SNB-19, 48 h
[45] = test system: U-251; assay: Growth inhibition of human U251 cells after 48 hrs by sulforhodamine B assay; type: functional; details: U-251, 48 h
[46] = test system: SK-MEL-2; assay: Growth inhibition of human SK-MEL-2 cells after 48 hrs by sulforhodamine B assay; type: functional; details: SK-MEL-2, 48 h
[47] = test system: OVCAR-3; assay: Growth inhibition of human OVCAR3 cells after 48 hrs by sulforhodamine B assay; type: functional; details: OVCAR-3, 48 h; in short: as §1

## COc1ccc(-c2[nH]c3ccc(OC)cc3c2C=C(C#N)C#N)cc1
[1]
  GI50: 3800 nM
[2]
  GI50: 403 nM
[3]
  GI50: 593 nM
[4]
  GI50: 342 nM
[5]
  GI50: 122 nM
[6]
  GI50: 513 nM
[7]
  GI50: 579 nM
[8]
  GI50: 392 nM
[9]
  GI50: 917 nM
[10]
  GI50: 306 nM
[11]
  GI50: 308 nM
[12]
  GI50: 1300 nM
[13]
  GI50: 892 nM
[14]
  GI50: 590 nM
[15]
  GI50: 15900 nM
[16]
  GI50: 5800 nM
[17]
  GI50: 3300 nM
[18]
  GI50: 14300 nM
[19]
  GI50: 5100 nM
[20]
  GI50: 75 nM
[21]
  GI50: 152 nM
[22]
  GI50: 23000 nM
[23]
  GI50: 369 nM
[24]
  GI50: 5500 nM
[25]
  GI50: 2000 nM
[26]
  GI50: 380 nM
[27]
  GI50: 324 nM
[28]
  GI50: 385 nM
[29]
  GI50: 503 nM
[30]
  GI50: 472 nM
[31]
  GI50: 1500 nM
[32]
  GI50: 778 nM
[33]
  GI50: 1700 nM
[34]
  EC50: 300 nM
[35]
  GI50: 345 nM
[36]
  GI50: 1700 nM
[37]
  GI50: 487 nM
[38]
  GI50: 2600 nM
[39]
  GI50: 774 nM
[40]
  GI50: 291 nM
[41]
  GI50: 363 nM
[42]
  GI50: 357 nM
[43]
  GI50: 407 nM
[44]
  GI50: 13700 nM
[45]
  GI50: 635 nM
[46]
  GI50: 5900 nM
[47]
  GI50: 424 nM
